Compound activity (PubChem BioAssay)
Rows were chosen to be rich in hits. Some 1.8% of all compounds tested hit in one or more screens of this group.
Hep lipid drop – modulators of hepatic lipid droplet formation; inhibition, % at 6.5 µM; 0.4% of 240,000 active; AML12 mouse hepatocytes, oleate lipid droplets, BODIPY imaging;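 active = lipid droplet intensity inhibited by at least 50%, with more than 500 cells counted; inconclusive = wells with under 300 cells, treated as cytotoxic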
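Assay system: AML12 hepatocytes (mouse); Probe or stimulus: oleic acid at 100 µM to induce lipid droplet formation; Dosing: compound at 6.5 µM only; Schedule: compound with oleate, overnight; Detection: fluorescence imaging, 20x objective, two fields per well; Measure: % inhibition of lipid droplet signal.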
iPSC survival up – enhancers of human iPSC single-cell survival; hiPSC single-cell survival, ATPlite luminescence; 100% = ROCK inhibitor wells, 0% = DMSO; survival enhancement, % at 20 µM; 0.044% of 360,000 active; AID 602274; in the data active = survival enhancement above about 18%;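 note: cells exposed to compounds for 16 hours before the ATP read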
Jurkat NFkB inh – lowers PMA/ionomycin-induced NF-kB signal in Jurkat cells; PMA/ionomycin-induced NF-kB luciferase reporter, luminescence; inhibition, % at 4 µM; 0.53% of 330,000 active; in the data active = inhibition above about 50%
697 NFkB inh – inhibitors of the PMA/ionomycin-induced NF-kB reporter in 697 B cells. 697 B-cell NF-kB luciferase reporter, 16 h. inhibition, % at 4 µM. 0.33% of 330,000 active; in the data active = inhibition above about 35%
Gli-Sufu antag – blocks Gli-Sufu signaling in a luciferase reporter | Sufu-KO-LIGHT fibroblasts, Gli luciferase reporter luminescence | inhibition, % at 5 µM | 0.74% of 340,000 active;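 active = inhibition above about 55%, limit read from the data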
H9c2 TAG inh – triacylglycerol accumulation inhibition | 0.66% of 230,000 active | H9c2 cells, Nile Red lipid (TAG) fluorescence; cells loaded with 200 µM oleic acid | inhibition, % at 12.5 µM | AID 651582;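 active = pattern-corrected inhibition of lipid staining of at least 50% with the nuclear-stain viability signal not falling by more than 50%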
H9c2 TAG conf – confirmation of triacylglycerol accumulation inhibitors. shares compounds with H9c2 TAG inh. H9c2 lipid accumulation, Nile Red fluorescence; cells loaded with 200 µM oleic acid. inhibition, % at 12.5 µM. 71% of 990 active;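 active = mean inhibition across replicates of 40% or more; inactive = mean inhibition below 40%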
Of the large screens only hits and unclear results are named; the others gave an inactive call (follow-up assays come after a bar, where shown).

CC(=O)Nc1ccc(NC2=Nc3ccccc3N3C2=Nc2c(c(C)nn2-c2ccccc2)C3c2ccccc2)cc1 (stereo not drawn)	Gli-Sufu antag 60, H9c2 TAG inh 54 (no result: Hep lipid drop) | H9c2 TAG conf 43
COc1ccc2nc(NC(=O)c3cccc(OCc4c(C)noc4C)c3)sc2c1	H9c2 TAG inh 58 (no result: Hep lipid drop) | H9c2 TAG conf 48
C[C@H](NC(=O)C1CCN(S(=O)(=O)c2ccccc2)CC1)C(=O)NCc1cccnc1	none (no result: Hep lipid drop, Jurkat NFkB inh, 697 NFkB inh, Gli-Sufu antag)
CC(OC(=O)C1=COCCO1)C(=O)Nc1ncc(Cl)cc1Cl (stereo not drawn)	none (no result: Hep lipid drop)
O=c1[nH]c(/C=C/c2ccccc2Cl)nc2ccccc12	none (no result: Hep lipid drop, H9c2 TAG inh)
COc1cc2c(cc1OC)CN(C(=S)Nc1ccccc1Cl)CC2	H9c2 TAG inh 62 | H9c2 TAG conf inactive
COc1ccccc1C1=NOC(C)(c2nnc(-c3cccc(Cl)c3)o2)C1 (stereo not drawn)	none (no result: Hep lipid drop)
CC(OC(=O)Cc1ccc(F)cc1)C(=O)NCc1ccc2c(c1)OCO2 (stereo not drawn)	none (no result: Hep lipid drop)
CCC[C@@H](CN[C@@H](CNC)[C@H](C)CC)NCC1CCC(C(C)(C)C)CC1 (stereo partly drawn)	H9c2 TAG inh 127 | H9c2 TAG conf 89
NC(Cc1ccc(F)cc1)c1csc(Nc2ccc(C(F)(F)F)cn2)n1 (stereo not drawn)	H9c2 TAG inh 90 (no result: Hep lipid drop, Jurkat NFkB inh, 697 NFkB inh, Gli-Sufu antag) | H9c2 TAG conf 74
CCc1cc2c3c(c1)C1(C(=O)N3C(C)(C)C=C2C)C(C#N)=C(N)Oc2[nH]c(=O)[nH]c(=O)c21 (stereo not drawn)	H9c2 TAG inh 51 | H9c2 TAG conf 49
Cc1ccc(O)c(/C=N/NC(=O)c2[nH]ncc2Br)c1	none (no result: H9c2 TAG inh)
O=S(=O)(NCc1ccc(F)cc1)c1ccc(-n2cccn2)cc1	none (no result: H9c2 TAG inh)
Cc1ccc(-n2c(=O)[nH]c3cc(C(=O)NC4CCN(Cc5ccccc5)CC4)ccc3c2=O)cc1	H9c2 TAG inh 75 (no result: Hep lipid drop) | H9c2 TAG conf inactive
O=C(Nc1ccc(S(=O)(=O)N2CCOCC2)cc1)c1ccc([N+](=O)[O-])s1	H9c2 TAG inh 94 (no result: Hep lipid drop) | H9c2 TAG conf 89
C=CCN1C(=O)/C(=C2\SC(N3CCOCC3)=NC2=O)c2cc(Br)ccc21	H9c2 TAG inh 58 | H9c2 TAG conf 50
CC(C)(C)OC(=O)CNC(=O)c1nc[nH]c1C(=O)N1CCN(C(=O)OC(C)(C)C)CC1	none
COC(=O)[C@@]1(Cc2ccc(F)cc2)[C@H]2c3cc(C(=O)N4CCCC4)n(CCF)c3C[C@H]2CN1C(=O)c1ccccc1	none (no result: Hep lipid drop, Jurkat NFkB inh, 697 NFkB inh, Gli-Sufu antag, H9c2 TAG inh)
Cc1cc(C)c(C#N)c(SCc2ccccc2[N+](=O)[O-])n1	none
O=C(Cc1ccccc1)NCCS(=O)(=O)N1CCN(c2ccccc2)CC1	none (no result: Hep lipid drop)
O=c1cc(NCc2ccccc2)[nH]c(=O)[nH]1	none (no result: Hep lipid drop)
COc1cccc(-c2nc(-c3ccc(NC(=O)Cc4ccccc4OC)cc3)no2)c1	H9c2 TAG inh 51 (no result: Jurkat NFkB inh, 697 NFkB inh) | H9c2 TAG conf 55
CCCCCC(=C/c1ccccc1)/C=N/Nc1ccc(S(=O)(=O)N2CCOCC2)cc1[N+](=O)[O-]	H9c2 TAG inh 83 (no result: Hep lipid drop, Jurkat NFkB inh, 697 NFkB inh) | H9c2 TAG conf 81
C(=N\Nc1nc2ccccc2[nH]1)/c1c[nH]c2ccccc12	none (no result: H9c2 TAG inh)
O=C(COC(=O)C1=COCCO1)NCc1ccc(Cl)cc1Cl	H9c2 TAG inh 66 (no result: Hep lipid drop, Jurkat NFkB inh, 697 NFkB inh, Gli-Sufu antag) | H9c2 TAG conf inactive
CSC1=C(C#N)C(c2ccccc2C)C(C#N)=C(N)N1 (stereo not drawn)	H9c2 TAG inh 55 (no result: Hep lipid drop) | H9c2 TAG conf inactive
OC(CCc1cccc(Cl)c1)c1cccs1 (stereo not drawn)	none (no result: Hep lipid drop, H9c2 TAG inh)
CCCn1c(C)cc(C(=O)CN2C(=O)c3ccccc3C2=O)c1C	none (no result: Hep lipid drop)
O=C(NCc1ccc2c(c1)OCO2)c1cc(-c2ccccn2)nc2ccccc12	Hep lipid drop 58, H9c2 TAG inh 53 | H9c2 TAG conf inactive
CCOc1ccc(NC(=O)c2ccc(NC(=O)CSc3nc4ccccc4c(=O)[nH]3)cc2)cc1	H9c2 TAG inh 61 | H9c2 TAG conf 63
CCOc1ccc2nc(NC(=O)C3CCCN(S(=O)(=O)c4c(C)noc4C)C3)sc2c1 (stereo not drawn)	H9c2 TAG inh 57 | H9c2 TAG conf 75
O=C1CCN(Cc2ccc(O)cc2)CCN1[C@H](CO)c1ccccc1	none
CCc1nnc(NS(=O)(=O)c2ccc(NC(=O)c3ccc([N+](=O)[O-])s3)cc2)s1	H9c2 TAG inh 67 (no result: Hep lipid drop, Jurkat NFkB inh, 697 NFkB inh, Gli-Sufu antag) | H9c2 TAG conf inactive
CC1(c2ccccc2)O[C@@H]2C[C@H]3[C@@H]4CCC5=CC(=O)C=C[C@]5(C)[C@@]4(F)[C@@H](O)C[C@]3(C)[C@]2(C(=O)CO)O1 (stereo partly drawn)	H9c2 TAG inh 53 | H9c2 TAG conf 55
CNc1ncc(C(=O)c2ccc(Cl)cc2)s1	none (no result: Hep lipid drop, H9c2 TAG inh)
CC(C)(C)NC(=O)C(c1ccc(-c2ccccc2)cc1)N(C[C@H]1CC[C@@H]([C@@H]2CC[C@H](CO)O2)O1)C(=O)c1ccc(-c2ccccc2)cc1 (stereo partly drawn)	H9c2 TAG inh 60 (no result: Hep lipid drop, Jurkat NFkB inh) | H9c2 TAG conf 67
CN(Cc1ccccc1)C(=O)c1ccc(Nc2nc(C(N)Cc3ccccc3)cs2)nc1 (stereo not drawn)	H9c2 TAG inh 52 (no result: Hep lipid drop, Jurkat NFkB inh, 697 NFkB inh, Gli-Sufu antag) | H9c2 TAG conf 49
CCC(=O)Nc1nonc1-c1nc2ccccc2n1Cc1cccc2ccccc12	H9c2 TAG inh 50 | H9c2 TAG conf 65
S=C(NCCCN1CCOCC1)NN=C1c2ccccc2-c2ccccc21	none (no result: Hep lipid drop, Jurkat NFkB inh, 697 NFkB inh, Gli-Sufu antag)
CCOc1ncccc1C(=O)Nc1nnc(C)s1	none
CCOc1ccc(CN(C)C(=O)CCl)cc1	H9c2 TAG inh 58 | H9c2 TAG conf 80
O=C(Nc1ccc(-c2csc(Nc3cccc(C(F)(F)F)c3)n2)cc1)c1ccccc1	H9c2 TAG inh 51 | H9c2 TAG conf 63
Cc1cc(N2CCOCC2)nc2ccc(NC(=O)C3CCC(C)CC3)cc12 (stereo not drawn)	H9c2 TAG inh 54 (no result: Hep lipid drop) | H9c2 TAG conf inactive
Cn1c(/C=N/NC(=O)c2ccccc2Br)nc2ccccc21	none (no result: Hep lipid drop, H9c2 TAG inh)
COc1ccc(OC)c(CN2CCC(Cc3ccccc3)CC2)c1	none (no result: H9c2 TAG inh)
CCC1(c2ccccc2)NC(=O)N(CC(=O)NNC(=O)COc2ccc(Cl)cc2C)C1=O (stereo not drawn)	none (no result: Hep lipid drop)
Cc1ccccc1-c1nnc(SCc2ccccc2)o1	none
COc1cc(-c2nc3c(c(C)nn3-c3ccccc3)c3cc(OC)c(OC)cc23)ccc1O	H9c2 TAG inh 62 (no result: Hep lipid drop) | H9c2 TAG conf 58
Cc1cccc(N2CCN(C(=O)CCCn3c(=S)[nH]c4cc5c(cc4c3=O)OCO5)CC2)c1C	H9c2 TAG inh 54 (no result: Hep lipid drop) | H9c2 TAG conf inactive
